Test results published in ChEMBL document CHEMBL5053555, “Design, Synthesis, and Evaluation of Potent, Selective, and Bioavailable AKT Kinase Degraders” (J Med Chem, 2021).
Each block holds one compound with its values, some of them ahead of it. Active and inactive are the calls of the source. No cut-off for these calls is given here.

Experiments:
[1] = biological target: T1, von Hippel-Lindau disease tumor suppressor/AKT (Homo sapiens) (UniProt P31751+Q9Y243+P31749+P40337); test: Protac activity at VHL/AKT in human PC-3 cells assessed as reduction in phosphorylated AKT level at 1 uM after 24 hrs by Western blot analysis; format: cell-based
Summary of the method: (§1)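 PC3 cells were exposed to compound at 1 μM for 24 h, with GSK690693 as reference inhibitor. Lysates were immunoblotted for total AKT, P-AKT S473, P-PRAS40 T246 and P-S6 S240/244, with β-actin as loading control. Detection was by HRP chemiluminescence on film.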

[2] = biological target: T1, von Hippel-Lindau disease tumor suppressor/AKT (Homo sapiens); test: Protac activity at VHL/AKT in human PC-3 cells assessed as reduction in total AKT level at 1 uM after 24 hrs by Western blot analysis; format: cell-based; summary of the method: as §1
[3] = biological target: T1, von Hippel-Lindau disease tumor suppressor/AKT (Homo sapiens); test: Protac activity at VHL/AKT in human PC-3 cells assessed as reduction in PRAS40 phosphorylation at 1 uM after 24 hrs by Western blot analysis; format: cell-based; summary of the method: as §1
[4] = biological target: T1, von Hippel-Lindau disease tumor suppressor/AKT (Homo sapiens); test: Protac activity at VHL/AKT in human PC-3 cells assessed as reduction in S6 phosphorylation at 1 uM after 24 hrs by Western blot analysis; format: cell-based; summary of the method: as §1
[5] = biological target: T2, Protein cereblon/AKT (Homo sapiens) (UniProt P31751+Q9Y243+P31749+Q96SW2); test: Protac activity at CRBN/AKT in human BT-474 cells assessed as reduction in PRAS40 phosphorylation at 1 uM after 24 hrs by Western blot analysis; format: cell-based
Summary of the method: (§2)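 BT474 cells were treated 24 h with compound and lysed in IP lysis buffer (Tris pH 7.5, Triton X-100, phosphatase and protease inhibitors). Lysates were normalised by BCA and run on 4–12% Bis–Tris gels with PVDF wet transfer. Blots were probed for total AKT, P-AKT S473, P-PRAS40 T246 and P-S6 S240/244, with β-actin loading control and HRP chemiluminescence.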

[6] = biological target: T2, Protein cereblon/AKT (Homo sapiens); test: Protac activity at CRBN/AKT in human PC-3 cells assessed as reduction in phosphorylated AKT level at 1 uM after 24 hrs by Western blot analysis; format: cell-based; summary of the method: as §1
[7] = biological target: T2, Protein cereblon/AKT (Homo sapiens); test: Protac activity at CRBN/AKT in human PC-3 cells assessed as reduction in total AKT level at 1 uM after 24 hrs by Western blot analysis; format: cell-based; summary of the method: as §1
[8] = tested on: MDA-MB-468; test: Induction of apoptosis in human MDA-MB-468 cells at 2.5 uM measured upto 120 hrs by IncuCyte live-cell automated imaging analysis; format: functional
Summary of the method: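 MDA-MB-468 cells (1–3 × 10³/well, triplicate wells) grown with compound in DMEM/10% FBS at 37 °C, 5% CO₂. DRAQ7 at 1.5 μM was added to the medium, and apoptotic red-fluorescent counts were imaged on an IncuCyte over 5 days.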

[9] = in vivo; conditions: Swiss albino, mouse, ip, 50 mg/kg
[10] = in vivo; conditions: Swiss albino, mouse, ip, 50 mg/kg; remark: listed apart in the source
[11] = tested on: Mus musculus; test: Toxicity in Swiss albino mouse assessed as tolerability at 50 mg/kg, ip measured upto 8 hrs by LC-MS/MS method; format: organism-based; conditions: in vivo
[12] = tested on: BT-474; test: Antiproliferative activity against human BT-474 cells assessed as growth inhibition incubated for 5 days by IncuCyte live-cell imaging analysis; format: functional; conditions: BT-474, 120 h, time 5 day
[13] = tested on: PC-3; test: Antiproliferative activity against human PC-3 cells assessed as growth inhibition incubated for 5 days by IncuCyte live-cell imaging analysis; format: functional; conditions: PC-3, 120 h, time 5 day
[14] = tested on: MDA-MB-468; test: Antiproliferative activity against human MDA-MB-468 cells assessed as growth inhibition incubated for 5 days by IncuCyte live-cell imaging analysis; format: functional; conditions: MDA-MB-468, 120 h, time 5 day
[15] = biological target: T2, Protein cereblon/AKT (Homo sapiens); test: Protac activity at CRBN/AKT in human PC-3 cells assessed as reduction in S6 phosphorylation at 1 uM after 24 hrs by Western blot analysis; format: cell-based; summary of the method: as §1
[16] = biological target: T2, Protein cereblon/AKT (Homo sapiens); test: Protac activity at CRBN/AKT in human PC-3 cells assessed as reduction in PRAS40 phosphorylation at 1 uM after 24 hrs by Western blot analysis; format: cell-based; summary of the method: as §1
[17] = biological target: T1, von Hippel-Lindau disease tumor suppressor/AKT (Homo sapiens); test: Protac activity at VHL/AKT in human BT-474 cells assessed as reduction in phosphorylated AKT level at 5 to 10 uM after 24 hrs by Western blot analysis; format: cell-based; conditions: dose 5-10 µM; summary of the method: as §2
[18] = biological target: T1, von Hippel-Lindau disease tumor suppressor/AKT (Homo sapiens); test: Protac activity at VHL/AKT in human BT-474 cells assessed as reduction in total AKT level at 5 to 10 uM after 24 hrs by Western blot analysis; format: cell-based; conditions: dose 5-10 µM; summary of the method: as §2
[19] = tested on: BT-474; test: Inhibition of colony formation in human BT-474 cells at 0.1 to 10 uM after 14 days by crystal violet staining based assay; format: functional, cell-based; conditions: dose 0.1-10 µM, time 14.0 day
Summary of the method: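 BT474 cells were cultured 14 days with compound, and medium plus compound was replenished every 2 days. Viable cells were stained with 0.5% crystal violet and quantified.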

[20] = mouse, in vivo, ip, 50 mg/kg, 2 h
[21] = biological target: T1, von Hippel-Lindau disease tumor suppressor/AKT (Homo sapiens); test: Protac activity at VHL/AKT in human BT-474 cells assessed as reduction in total AKT level after 24 hrs by Western blot analysis; format: cell-based; conditions: dose 1-10 µM; summary of the method: as §2

- Activity [1]: inactive
- Activity [2]: inactive
Structure (SMILES): CCn1c(-c2nonc2N)nc2c(C#CC(C)(C)O)ncc(OCCCNCCCC(=O)NCCOCCC(=O)N[C@H](C(=O)N3C[C@H](O)C[C@H]3C(=O)NCc3ccc(-c4scnc4C)cc3)C(C)(C)C)c21

- Activity [5]: Active
Structure (SMILES): C[C@@H]1C[C@@H](O)c2ncnc(N3CCN(C(=O)[C@H](CNCCNC(=O)CCCCCCCCNc4cccc5c4C(=O)N(C4CCC(=O)NC4=O)C5=O)c4ccc(Cl)cc4)CC3)c21 (stereo partly specified)

- Activity [6]: Active
- Activity [7]: Active
- Activity [15]: Active
- Activity [16]: inactive
Structure (SMILES): CCn1c(-c2nonc2N)nc2c(C#CC(C)(C)O)ncc(OCCCNCCCC(=O)NCCCCCCCCNc3cccc4c3C(=O)N(C3CCC(=O)NC3=O)C4=O)c21 (stereo unspecified)

- Activity [6]: Active
- Activity [7]: Active
Structure (SMILES): CCn1c(-c2nonc2N)nc2c(C#CC(C)(C)O)ncc(OCCCNCCCC(=O)NCCOCCOCCOCCOCCOCCNc3cccc4c3C(=O)N(C3CCC(=O)NC3=O)C4=O)c21 (stereo unspecified)

- GI50 [12]: 3.3 µM
Structure (SMILES): C[C@@H]1C[C@@H](O)c2ncnc(N3CCN(C(=O)[C@H](CNCCC(=O)NCCCCCCCCNc4cccc5c4C(=O)N(C4CCC(=O)N(C)C4=O)C5=O)c4ccc(Cl)cc4)CC3)c21 (stereo partly specified)

- Activity [1]: inactive
- Activity [2]: inactive
Structure (SMILES): CCn1c(-c2nonc2N)nc2c(C#CC(C)(C)O)ncc(OCCCNCCCC(=O)NCCOCCOCCOCCOCCC(=O)N[C@H](C(=O)N3C[C@H](O)C[C@H]3C(=O)NCc3ccc(-c4scnc4C)cc3)C(C)(C)C)c21

- Activity [1]: inactive
- Activity [2]: inactive
Structure (SMILES): CCn1c(-c2nonc2N)nc2c(C#CC(C)(C)O)ncc(OCCCNCCCC(=O)NCCOCCOCCOCC(=O)N[C@H](C(=O)N3C[C@H](O)C[C@H]3C(=O)NCc3ccc(-c4scnc4C)cc3)C(C)(C)C)c21

Continued, compound first:

Structure (SMILES): CCn1c(-c2nonc2N)nc2c(C#CC(C)(C)O)ncc(OCCCNCCCC(=O)NCCCCCCCCCCC(=O)N[C@H](C(=O)N3C[C@H](O)C[C@H]3C(=O)NCc3ccc(-c4scnc4C)cc3)C(C)(C)C)c21
- Activity [1]: Active
- Activity [3]: inactive
- Activity [2]: Active
- Activity [4]: Active

Structure (SMILES): CCn1c(-c2nonc2N)nc2c(C#CC(C)(C)O)ncc(OCCCNCCCC(=O)NCCOCCOCCOCCNc3cccc4c3C(=O)N(C3CCC(=O)NC3=O)C4=O)c21 (stereo unspecified)
- Activity [6]: Active
- Activity [7]: Active

Structure (SMILES): Cc1ncsc1-c1ccc([C@H](C)NC(=O)[C@@H]2C[C@@H](O)CN2C(=O)[C@@H](NC(=O)CCCCCCCCCCC(=O)NCCNC[C@@H](C(=O)N2CCN(c3ncnc4c3[C@H](C)C[C@H]4O)CC2)c2ccc(Cl)cc2)C(C)(C)C)cc1
- Activity [8]: < 3%
- Cmax at 8 h [9]: 3000 nM
- Cmax at 2 h [10]: 3500 nM
- Activity [11]: Non-Toxic
- GI50 [12]: 1.3 µM
- GI50 [13]: 9.2 µM
- GI50 [14]: 3.8 µM

Structure (SMILES): CCn1c(-c2nonc2N)nc2c(C#CC(C)(C)O)ncc(OCCCNCCCC(=O)NCCOCC(=O)N[C@H](C(=O)N3C[C@H](O)C[C@H]3C(=O)NCc3ccc(-c4scnc4C)cc3)C(C)(C)C)c21
- Activity [1]: inactive
- Activity [2]: inactive

Structure (SMILES): CCn1c(-c2nonc2N)nc2c(C#CC(C)(C)O)ncc(OCCCNCCCC(=O)NCCOCCOCCOCCOCCOCCC(=O)N[C@H](C(=O)N3C[C@H](O)C[C@H]3C(=O)NCc3ccc(-c4scnc4C)cc3)C(C)(C)C)c21
- Activity [1]: inactive
- Activity [2]: inactive

Structure (SMILES): CCn1c(-c2nonc2N)nc2c(C#CC(C)(C)O)ncc(OCCCNCCCC(=O)NCCOCCOCC(=O)N[C@H](C(=O)N3C[C@H](O)C[C@H]3C(=O)NCc3ccc(-c4scnc4C)cc3)C(C)(C)C)c21
- Activity [1]: inactive
- Activity [2]: inactive

Structure (SMILES): CCn1c(-c2nonc2N)nc2c(C#CC(C)(C)O)ncc(OCCCNCCCC(=O)NCCOCCNc3cccc4c3C(=O)N(C3CCC(=O)NC3=O)C4=O)c21 (stereo unspecified)
- Activity [6]: Active
- Activity [7]: Active

Structure (SMILES): CCn1c(-c2nonc2N)nc2c(C#CC(C)(C)O)ncc(OCCCNCCCC(=O)NCCOCCOCCOCCOCCNc3cccc4c3C(=O)N(C3CCC(=O)NC3=O)C4=O)c21 (stereo unspecified)
- Activity [6]: Active
- Activity [7]: Active

Structure (SMILES): CCn1c(-c2nonc2N)nc2c(C#CC(C)(C)O)ncc(OCCCNCCCC(=O)NCCOCCOCCNc3cccc4c3C(=O)N(C3CCC(=O)NC3=O)C4=O)c21 (stereo unspecified)
- Activity [6]: Active
- Activity [7]: Active

Structure (SMILES): CCn1c(-c2nonc2N)nc2c(C#CC(C)(C)O)ncc(OCCCNCCCC(=O)NCCOCCOCCC(=O)N[C@H](C(=O)N3C[C@H](O)C[C@H]3C(=O)NCc3ccc(-c4scnc4C)cc3)C(C)(C)C)c21
- Activity [1]: inactive
- Activity [2]: inactive

Structure (SMILES): Cc1ncsc1-c1ccc(CNC(=O)[C@@H]2C[C@@H](O)CN2C(=O)[C@@H](NC(=O)COCCNC(=O)CCNC[C@@H](C(=O)N2CCN(c3ncnc4c3[C@H](C)C[C@H]4O)CC2)c2ccc(Cl)cc2)C(C)(C)C)cc1
- Activity [17]: Active
- Activity [18]: Active

Structure (SMILES): Cc1ncsc1-c1ccc([C@H](C)NC(=O)[C@H]2C[C@H](O)CN2C(=O)[C@@H](NC(=O)CCCCCCCCCCC(=O)NCCNC[C@@H](C(=O)N2CCN(c3ncnc4c3[C@H](C)C[C@H]4O)CC2)c2ccc(Cl)cc2)C(C)(C)C)cc1
- GI50 [12]: 3.1 µM

Structure (SMILES): CCn1c(-c2nonc2N)nc2c(C#CC(C)(C)O)ncc(OCCCNCCCC(=O)NCCOCCOCCOCCC(=O)N[C@H](C(=O)N3C[C@H](O)C[C@H]3C(=O)NCc3ccc(-c4scnc4C)cc3)C(C)(C)C)c21
- Activity [1]: inactive
- Activity [2]: inactive

Structure (SMILES): C[C@@H]1C[C@@H](O)c2ncnc(N3CCN(C(=O)[C@H](CNCCC(=O)NCCCCCCCCNc4cccc5c4C(=O)N(C4CCC(=O)NC4=O)C5=O)c4ccc(Cl)cc4)CC3)c21 (stereo partly specified)
- inhibition [19]: Active
- Cmax [20]: 1400 nM
- Activity [8]: < 3%
- Activity [11]: Non-Toxic
- GI50 [12]: 0.7 µM
- GI50 [13]: 7.4 µM
- GI50 [14]: 5.7 µM

Structure (SMILES): CC(C)NC[C@@H](C(=O)N1CCN(c2ncnc3c2[C@H](C)C[C@H]3O)CC1)c1ccc(Cl)cc1 [IPATASERTIB]
- GI50 [13]: 7.6 µM
- GI50 [14]: 3.7 µM

Structure (SMILES): Cc1ncsc1-c1ccc(CNC(=O)[C@@H]2C[C@@H](O)CN2C(=O)[C@@H](NC(=O)CCCCNC(=O)CCNC[C@@H](C(=O)N2CCN(c3ncnc4c3[C@H](C)C[C@H]4O)CC2)c2ccc(Cl)cc2)C(C)(C)C)cc1
- Activity [21]: Dose-dependent effect
